Source: ChEMBL document CHEMBL3244238, “In search of anti-Trypanosoma cruzi drugs: new leads from a mouse model” (J Med Chem, 1977)
Calls of active or inactive are those of the source. No cut-off for these calls is given here.

Legend:
Trypanosoma cruzi [1] = assay: Antitrypanosomal activity against Trypanosoma cruzi infected in albino CF1 mouse assessed as reduction in number of parasites in blood at 13 mg/kg/day, intramuscular treatment started on day 10 of infection up to day 14; type: functional; conditions: for inhibition in vivo at 13 mg/kg/day: im
How it was run: (§1)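 Male CF1 albino mice (4-10 weeks) infected intraperitoneally with 50 000 Brazil-strain T. cruzi trypomastigotes in Hanks' balanced salt solution, pH 7.2. Dosing was intramuscular, twice daily, from day 10 to day 13 afternoon or day 14 morning. Vehicle was 0.1% Tween 80 + 0.5% hydroxyethylcellulose. Seven mice per dose; dose given as total salt weight. Parasites/mL blood counted from day-14 smears; % suppression versus vehicle controls.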

Trypanosoma cruzi [2] = assay: Antitrypanosomal activity against Trypanosoma cruzi infected in albino CF1 mouse assessed as reduction in number of parasites in blood at 104 mg/kg/day, intramuscular treatment started on day 10 of infection up to day 14; type: functional; conditions: for inhibition in vivo at 104 mg/kg/day: im; how it was run: as §1
Trypanosoma cruzi [3] = assay: Antitrypanosomal activity against Trypanosoma cruzi infected in albino CF1 mouse assessed as reduction in number of parasites in blood intramuscularly treated daily from day 10 of infection up to day 14; type: functional
How it was run: (§2)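 Male CF1 albino mice (4-10 weeks) were infected ip with 50 000 Brazil-strain trypomastigotes in 0.2 mL Hanks' BSS, pH 7.2. Dosing was intramuscular, twice daily in 0.1% Tween 80/0.5% hydroxyethylcellulose, from day 10 through day 13 pm or day 14 am. Three fourfold-spaced doses were given, 7 mice per dose, with vehicle-only controls. Parasites/mL of blood were counted from day-14 smears.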

Trypanosoma cruzi [4] = assay: Antitrypanosomal activity against Trypanosoma cruzi infected in albino CF1 mouse assessed as reduction in number of parasites in blood at 52 mg/kg/day, intramuscular treatment started on day 10 of infection up to day 14; type: functional; conditions: for inhibition in vivo at 52 mg/kg/day: im; how it was run: as §1
Trypanosoma cruzi [5] = assay: Potency index, ratio of nifurtimox SD90 to compound SD90 for Trypanosoma cruzi infected in albino CF1 mouse assessed as reduction in number of parasites in blood; type: functional
How it was run: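 Index = nifurtimox SD90 ÷ test-compound SD90. SD values were read graphically from log-probit plots of % parasitemia suppression versus dose (mg/kg/day) in intramuscularly treated, T. cruzi-infected CF1 mice. A lower SD level was used when SD90 was unattainable. For salts, doses were given by total weight, and the index was multiplied by the reciprocal of the base fraction.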

Trypanosoma cruzi [6] = assay: Antitrypanosomal activity against Trypanosoma cruzi infected in albino CF1 mouse assessed as reduction in number of parasites in blood at 26 mg/kg/day, intramuscular treatment started on day 10 of infection up to day 14; type: functional; conditions: for inhibition in vivo at 26 mg/kg/day: im; how it was run: as §2
Trypanosoma cruzi [7] = assay: Antitrypanosomal activity against Trypanosoma cruzi infected in albino CF1 mouse assessed as reduction in number of parasites in blood at 3.25 mg/kg/day, intramuscular treatment started on day 10 of infection up to day 14; type: functional; conditions: for inhibition in vivo at 3.25 mg/kg/day: im; how it was run: as §2
Mus musculus = assay: Toxicity in albino CF1 mouse at 104 mg/kg/day, intramuscular treatment started on day 10 of trypanosomal infection up to day 14; type: organism-based; set-up: route intramuscular; conditions: in vivo, im

Structure (SMILES)	Ratio (Trypanosoma cruzi [5])	inhibition (Trypanosoma cruzi [1])	inhibition (Trypanosoma cruzi [2])	inhibition (Trypanosoma cruzi [4])	further results
COc1cc(NC(C)CCN)c2ncccc2c1/N=N/c1ccc(C(=O)O)cc1 (stereo not drawn)	>4	–	–	–	inhibition in vivo at 13 mg/kg/day (Trypanosoma cruzi [1]): 98%; inhibition in vivo at 104 mg/kg/day (Trypanosoma cruzi [2]): 100%; SD90 (Trypanosoma cruzi [3]): <3 mg/kg; inhibition in vivo at 52 mg/kg/day (Trypanosoma cruzi [4]): 99%
Nc1nc(/C=C/c2ccc([N+](=O)[O-])o2)no1	1.13	–	–	–	inhibition in vivo at 26 mg/kg/day (Trypanosoma cruzi [6]): 91%; inhibition in vivo at 104 mg/kg/day (Trypanosoma cruzi [2]): 90%; SD90 (Trypanosoma cruzi [3]): 48.5 mg/kg; inhibition in vivo at 3.25 mg/kg/day (Trypanosoma cruzi [7]): 49%
Nc1nc(N)c2c(n1)CCC(S(=O)(=O)c1ccc3ccccc3c1)C2 (stereo not drawn)	–	inactive	inactive	inactive	–
CCN(CC)CCCCCCNc1cc(OC)cc2c(C)ccnc12	inactive	inactive	–	–	inhibition (Trypanosoma cruzi [6]): inactive; inhibition (Trypanosoma cruzi [7]): inactive
CC(C)NCC1CCc2cc(CO)c([N+](=O)[O-])cc2N1 (stereo not drawn)	–	inactive	inactive	inactive	–
COc1cc(NC(C)CCN)c2nc(C)ccc2c1.Cl.O (stereo not drawn)	3.9	–	–	–	inhibition in vivo at 13 mg/kg/day (Trypanosoma cruzi [1]): 86%; inhibition in vivo at 26 mg/kg/day (Trypanosoma cruzi [6]): 82%; SD80 (Trypanosoma cruzi [3]): 10.5 mg/kg; inhibition in vivo at 3.25 mg/kg/day (Trypanosoma cruzi [7]): 38%
O=C(O)c1[nH]c(=O)[nH]c(=O)c1F	–	inactive	inactive	inactive	–
NC1(C(=O)O)CCCC1	–	inactive	inactive	inactive	–
CCCNCCCCCNc1cc(OC)cc2cccnc12.O=P(O)(O)O	1.2	–	–	–	inhibition in vivo at 13 mg/kg/day (Trypanosoma cruzi [1]): 54%; inhibition in vivo at 104 mg/kg/day (Trypanosoma cruzi [2]): 99%; SD90 (Trypanosoma cruzi [3]): 43.5 mg/kg; inhibition in vivo at 52 mg/kg/day (Trypanosoma cruzi [4]): 93%
Cc1ccc(C[P+](c2ccccc2)(c2ccccc2)c2ccccc2)cc1.[Cl-]	3.6	–	–	–	inhibition in vivo at 26 mg/kg/day (Trypanosoma cruzi [6]): 85%; SD80 (Trypanosoma cruzi [3]): 13 mg/kg; Activity (Mus musculus): Toxic; inhibition in vivo at 3.25 mg/kg/day (Trypanosoma cruzi [7]): 80%
COc1cc(NC(C)CCCN)c(OC)c2c(C)cc(C)nc12 (stereo not drawn)	–	inactive	inactive	inactive	–
COc1cc(NC(C)CCN)c2nccc(C)c2c1 (stereo not drawn)	inactive	inactive	inactive	inactive	–
COc1cc(NC(C)CCN)c2ncccc2c1.Cl (stereo not drawn)	3.8	–	–	–	inhibition in vivo at 13 mg/kg/day (Trypanosoma cruzi [1]): 80%; inhibition in vivo at 104 mg/kg/day (Trypanosoma cruzi [2]): 100%; SD90 (Trypanosoma cruzi [3]): 21.8 mg/kg; inhibition in vivo at 52 mg/kg/day (Trypanosoma cruzi [4]): 97%
CC1CS(=O)(=O)CCN1/N=C/c1ccc([N+](=O)[O-])o1 (stereo not drawn) [NIFURTIMOX]	1	–	–	–	inhibition in vivo at 13 mg/kg/day (Trypanosoma cruzi [1]): 57%; inhibition in vivo at 104 mg/kg/day (Trypanosoma cruzi [2]): 99%; SD90 (Trypanosoma cruzi [3]): 41.5 mg/kg; inhibition in vivo at 52 mg/kg/day (Trypanosoma cruzi [4]): 92%
c1ccc(C2CN3CCSC3=N2)cc1 (stereo not drawn)	–	inactive	inactive	inactive	–
COc1c(NC(C)CCN)cc(OC)c2c(C)ccnc12 (stereo not drawn)	inactive	inactive	inactive	inactive	–
Nc1nc(N)c2cc(S(=O)(=O)c3ccc4ccccc4c3)ccc2n1	–	inactive	inactive	inactive	–
CCN(CC)CCCNc1cc(OC)c2nc(C)ccc2c1OC.O=C(O)c1ccc(O)cc1O	–	inactive	inactive	inactive	–
N=C(N)c1ccc(-c2ccc(-c3ccc(C(=N)N)cc3)o2)cc1	–	inactive	inactive	inactive	–
COc1cc(NC(C)CCCN)c(OC)c2c(C)ccnc12.O=C(O)c1ccc(O)cc1O (stereo not drawn)	–	inactive	inactive	inactive	–
Nc1ccc(C(c2ccc(N)cc2)c2ccc(N)cc2)cc1	–	–	–	–	inhibition in vivo at 26 mg/kg/day (Trypanosoma cruzi [6]): 39%; inhibition in vivo at 104 mg/kg/day (Trypanosoma cruzi [2]): 52%; inhibition in vivo at 3.25 mg/kg/day (Trypanosoma cruzi [7]): 43%
Nc1ccc(C(c2ccc(N)cc2)c2ccc(N)cc2)cc1.O=C(O)c1cc2ccccc2c(Cc2c(O)c(C(=O)O)cc3ccccc23)c1O	0.3	–	–	–	SD50 (Trypanosoma cruzi [3]): 96 mg/kg
Cc1cc(NCCCCCCNc2cc(C)nc3ccc(N)cc23)c2cc(N)ccc2n1	–	inactive	inactive	inactive	–
COc1cc(NC(C)CCN)c2ncc(C)cc2c1.O=P(O)(O)O (stereo not drawn)	>9.2	–	–	–	inhibition in vivo at 13 mg/kg/day (Trypanosoma cruzi [1]): 98%; inhibition in vivo at 26 mg/kg/day (Trypanosoma cruzi [6]): 99%; SD90 (Trypanosoma cruzi [3]): <3.25 mg/kg; inhibition in vivo at 3.25 mg/kg/day (Trypanosoma cruzi [7]): 92%
COc1cc(NCCCN2CCN(CCCNc3cc(OC)cc4cccnc34)CC2)c2ncccc2c1	–	inactive	inactive	inactive	–
